According to ChEMBL document CHEMBL3758114, “Design, synthesis and biological evaluation of N-phenylquinazolin-4-amine hybrids as dual inhibitors of VEGFR-2 and HDAC” (Eur J Med Chem, 2016):

Tests used:
MCF7 = experiment: Antiproliferative activity against human MCF7 cells after 48 hrs by MTT assay; assay type: functional, cell-based; conditions: MCF7, 48 h
Histone deacetylase = experiment: Inhibition of HDAC in human HeLa cell nuclear extracts preincubated for 15 mins followed by addition of Fluor de Lys as substrate for 1 hr by fluorometric assay; assay type: cell-based
[1] = target: Vascular endothelial growth factor receptor 2 (Homo sapiens, UniProt P35968); experiment: Inhibition of VEGFR2 (unknown origin) preincubated for 5 mins followed by addition of ATP/gastrin precursor(Tyr87) biotinylated peptide cocktail incubated for 30 mins by ELISA
Method in brief: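 The kit enzyme, 100 ng VEGFR-2 in reaction cocktail, was preincubated with compound dilutions for 5 min at room temperature. The 30 min reaction ran at room temperature and was stopped with EDTA (50 mM, pH 8). Biotinylated peptide was captured on streptavidin wells for 60 min. Phospho-Tyr was detected with anti-pTyr-100 mAb, then HRP anti-mouse IgG, then TMB, read at 450 nm.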

Histone deacetylase 2 = Histone deacetylase 2 (Homo sapiens, UniProt Q92769); experiment: Inhibition of HDAC2 (unknown origin) preincubated for 15 mins followed by addition of Fluor de Lys as substrate for 1 hr by fluorometric assay
Method in brief: (§1)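 Each isolated HDAC isoform was incubated with compound at a range of concentrations for 15 min at room temperature. The reaction was then started with Fluor de Lys substrate and run for 1 h at room temperature. Developer was added to stop it. Fluorescence was read at excitation 355 nm and emission 460 nm. The assay was run three independent times.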

[2] = target: T1, Protein deacetylase HDAC6 (Homo sapiens, UniProt Q9UBN7); experiment: Inhibition of HDAC6 (unknown origin) preincubated for 15 mins followed by addition of Fluor de Lys as substrate for 1 hr by fluorometric assay; method in brief: as §1
T1 sequence (Q9UBN7 whole entry): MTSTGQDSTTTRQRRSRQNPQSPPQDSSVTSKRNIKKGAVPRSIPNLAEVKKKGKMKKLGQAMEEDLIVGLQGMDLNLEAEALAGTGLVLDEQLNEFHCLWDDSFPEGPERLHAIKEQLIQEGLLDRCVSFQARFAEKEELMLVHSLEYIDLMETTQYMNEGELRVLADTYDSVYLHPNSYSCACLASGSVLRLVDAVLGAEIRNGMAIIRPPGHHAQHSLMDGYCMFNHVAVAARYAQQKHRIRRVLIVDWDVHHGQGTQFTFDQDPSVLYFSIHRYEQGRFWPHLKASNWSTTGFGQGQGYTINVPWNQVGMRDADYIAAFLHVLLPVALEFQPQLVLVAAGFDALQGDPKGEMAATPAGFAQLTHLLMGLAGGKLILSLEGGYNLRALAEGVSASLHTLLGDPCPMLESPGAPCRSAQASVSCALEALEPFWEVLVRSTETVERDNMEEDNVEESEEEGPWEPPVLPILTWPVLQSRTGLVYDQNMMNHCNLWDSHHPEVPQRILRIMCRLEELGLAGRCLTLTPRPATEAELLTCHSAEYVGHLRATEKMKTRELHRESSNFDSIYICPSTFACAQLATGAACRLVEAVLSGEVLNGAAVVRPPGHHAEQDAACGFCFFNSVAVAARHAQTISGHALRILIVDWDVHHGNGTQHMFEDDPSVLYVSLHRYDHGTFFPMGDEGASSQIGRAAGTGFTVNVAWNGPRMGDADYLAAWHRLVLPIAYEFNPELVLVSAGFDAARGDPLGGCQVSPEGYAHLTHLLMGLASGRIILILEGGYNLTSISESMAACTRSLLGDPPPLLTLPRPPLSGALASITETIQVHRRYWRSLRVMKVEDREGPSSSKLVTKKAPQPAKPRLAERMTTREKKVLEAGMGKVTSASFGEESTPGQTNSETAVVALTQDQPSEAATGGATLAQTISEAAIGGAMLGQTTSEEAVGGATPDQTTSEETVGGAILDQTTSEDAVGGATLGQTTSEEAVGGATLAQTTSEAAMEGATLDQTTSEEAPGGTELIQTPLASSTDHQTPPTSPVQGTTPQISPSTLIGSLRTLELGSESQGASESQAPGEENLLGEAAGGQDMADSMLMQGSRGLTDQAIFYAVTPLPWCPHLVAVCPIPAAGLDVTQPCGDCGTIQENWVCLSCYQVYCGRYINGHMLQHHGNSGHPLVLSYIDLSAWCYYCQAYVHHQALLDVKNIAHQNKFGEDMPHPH

Histone deacetylase 8 = target: T2, Histone deacetylase 8 (Homo sapiens, UniProt Q9BY41); experiment: Inhibition of HDAC8 (unknown origin) preincubated for 15 mins followed by addition of Fluor de Lys as substrate for 1 hr by fluorometric assay; method in brief: as §1
T2 sequence (Q9BY41 whole entry): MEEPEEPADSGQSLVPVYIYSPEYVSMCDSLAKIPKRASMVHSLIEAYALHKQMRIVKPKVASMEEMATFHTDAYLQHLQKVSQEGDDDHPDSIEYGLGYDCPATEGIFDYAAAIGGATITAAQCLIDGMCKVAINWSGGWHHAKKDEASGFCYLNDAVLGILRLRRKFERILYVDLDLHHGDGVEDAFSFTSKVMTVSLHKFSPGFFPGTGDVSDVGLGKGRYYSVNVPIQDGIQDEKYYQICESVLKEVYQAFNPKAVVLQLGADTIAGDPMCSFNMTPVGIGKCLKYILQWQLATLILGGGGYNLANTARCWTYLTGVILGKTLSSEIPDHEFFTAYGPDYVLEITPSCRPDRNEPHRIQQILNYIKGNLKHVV

Histone deacetylase 1 = Histone deacetylase 1 (Homo sapiens, UniProt Q13547); experiment: Inhibition of HDAC1 (unknown origin) preincubated for 15 mins followed by addition of Fluor de Lys as substrate for 1 hr by fluorometric assay; method in brief: as §1
Sequence of Histone deacetylase 1 (Q13547 whole entry): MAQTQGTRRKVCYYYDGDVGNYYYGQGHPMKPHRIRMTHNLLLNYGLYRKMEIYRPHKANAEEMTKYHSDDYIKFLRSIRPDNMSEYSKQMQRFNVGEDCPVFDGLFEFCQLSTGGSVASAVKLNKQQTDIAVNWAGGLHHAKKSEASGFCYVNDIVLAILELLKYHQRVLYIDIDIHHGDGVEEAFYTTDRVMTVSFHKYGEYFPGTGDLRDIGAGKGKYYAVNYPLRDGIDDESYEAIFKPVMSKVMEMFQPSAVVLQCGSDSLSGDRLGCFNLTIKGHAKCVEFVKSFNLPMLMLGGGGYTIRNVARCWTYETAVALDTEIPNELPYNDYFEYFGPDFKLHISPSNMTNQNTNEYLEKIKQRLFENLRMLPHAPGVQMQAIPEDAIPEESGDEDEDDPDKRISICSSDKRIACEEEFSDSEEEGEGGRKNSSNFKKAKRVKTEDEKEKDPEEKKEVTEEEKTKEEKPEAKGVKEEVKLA

Sequence of Vascular endothelial growth factor receptor 2 (P35968 whole entry): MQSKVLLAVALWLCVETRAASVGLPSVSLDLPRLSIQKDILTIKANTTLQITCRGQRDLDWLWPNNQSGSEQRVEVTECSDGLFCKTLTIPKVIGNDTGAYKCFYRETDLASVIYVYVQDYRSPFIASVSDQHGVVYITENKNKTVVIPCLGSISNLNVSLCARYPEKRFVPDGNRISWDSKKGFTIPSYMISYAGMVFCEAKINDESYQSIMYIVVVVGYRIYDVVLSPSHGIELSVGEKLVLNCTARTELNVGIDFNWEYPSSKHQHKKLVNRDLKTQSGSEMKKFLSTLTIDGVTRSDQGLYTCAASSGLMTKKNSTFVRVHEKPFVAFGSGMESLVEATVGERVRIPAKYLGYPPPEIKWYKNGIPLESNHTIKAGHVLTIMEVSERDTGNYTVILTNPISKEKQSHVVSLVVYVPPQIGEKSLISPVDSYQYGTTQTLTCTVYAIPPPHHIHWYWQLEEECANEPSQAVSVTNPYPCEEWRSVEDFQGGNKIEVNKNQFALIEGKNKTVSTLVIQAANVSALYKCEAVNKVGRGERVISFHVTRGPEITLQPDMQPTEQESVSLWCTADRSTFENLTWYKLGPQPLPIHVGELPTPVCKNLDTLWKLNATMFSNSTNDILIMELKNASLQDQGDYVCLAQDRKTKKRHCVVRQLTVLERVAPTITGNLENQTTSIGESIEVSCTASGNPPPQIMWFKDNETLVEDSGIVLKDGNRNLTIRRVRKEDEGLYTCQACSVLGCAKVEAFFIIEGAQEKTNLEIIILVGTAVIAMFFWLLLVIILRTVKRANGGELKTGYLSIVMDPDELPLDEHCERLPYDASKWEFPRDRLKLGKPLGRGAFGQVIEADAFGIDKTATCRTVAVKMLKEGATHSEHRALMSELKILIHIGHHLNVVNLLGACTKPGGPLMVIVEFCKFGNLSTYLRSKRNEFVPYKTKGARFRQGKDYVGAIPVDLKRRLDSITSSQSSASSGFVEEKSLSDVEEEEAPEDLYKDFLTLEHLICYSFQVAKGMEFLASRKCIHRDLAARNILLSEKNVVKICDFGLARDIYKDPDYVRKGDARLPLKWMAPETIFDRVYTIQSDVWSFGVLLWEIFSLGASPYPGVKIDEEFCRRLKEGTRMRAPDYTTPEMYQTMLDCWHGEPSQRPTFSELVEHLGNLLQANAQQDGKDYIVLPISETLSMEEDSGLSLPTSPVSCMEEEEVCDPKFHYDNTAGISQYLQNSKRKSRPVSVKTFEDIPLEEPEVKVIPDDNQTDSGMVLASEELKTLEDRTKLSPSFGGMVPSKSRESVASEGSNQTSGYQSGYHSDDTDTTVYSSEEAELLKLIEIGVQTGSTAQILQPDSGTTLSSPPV
Sequence of Histone deacetylase 2 (Q92769 whole entry, canonical isoform): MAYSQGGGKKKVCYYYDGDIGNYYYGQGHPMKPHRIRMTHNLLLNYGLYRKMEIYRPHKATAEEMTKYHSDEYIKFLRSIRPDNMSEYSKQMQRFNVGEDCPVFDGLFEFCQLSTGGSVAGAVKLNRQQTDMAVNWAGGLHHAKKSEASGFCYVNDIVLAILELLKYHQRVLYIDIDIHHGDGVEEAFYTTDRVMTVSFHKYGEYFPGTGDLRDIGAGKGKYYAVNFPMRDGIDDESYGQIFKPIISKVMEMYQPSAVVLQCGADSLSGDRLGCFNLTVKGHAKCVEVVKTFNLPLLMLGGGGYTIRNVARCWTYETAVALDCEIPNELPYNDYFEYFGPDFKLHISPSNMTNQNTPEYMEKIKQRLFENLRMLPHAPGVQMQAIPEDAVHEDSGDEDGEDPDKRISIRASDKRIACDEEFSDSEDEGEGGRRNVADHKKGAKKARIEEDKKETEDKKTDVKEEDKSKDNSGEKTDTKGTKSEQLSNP

Row | SMILES | IC50 (MCF7) | IC50 (Histone deacetylase) | IC50 [1] | IC50 (Histone deacetylase 2) | IC50 [2] | IC50 (Histone deacetylase 8) | IC50 (Histone deacetylase 1)
1 | COc1cc2ncnc(Nc3ccc(F)cc3)c2cc1OCCCCCC(=O)NO | 18000 nM | 29 nM | 524 nM |  |  |  | 
2 | COc1cc2ncnc(Nc3ccccc3Cl)c2cc1OCCCCCCC(=O)NO | 7800 nM | 18 nM | 364 nM |  |  |  | 
3 | COc1cc2ncnc(Nc3ccc(Cl)cc3)c2cc1OCCCCCC(=O)NO | 4000 nM | 11 nM | 313 nM |  |  |  | 
4 | COc1cc2ncnc(Nc3ccc(Br)cc3)c2cc1OCCCCCCC(=O)NO | 850 nM | 2.2 nM | 74 nM | 3.3 nM | 16.4 nM | 4.6 nM | 1.8 nM
5 | COc1cc2ncnc(Nc3ccc(Cl)cc3)c2cc1OCCCCCCC(=O)NO | 1700 nM | 3.2 nM | 215 nM |  |  |  | 
6 | COc1cc2ncnc(Nc3ccc(F)cc3)c2cc1OCCCCCCC(=O)NO | 2400 nM | 8.5 nM | 270 nM |  |  |  | 
7 | COc1cc2ncnc(Nc3ccc(F)cc3)c2cc1OCCCC(=O)NO | > 100000 nM | 1340 nM | 376 nM |  |  |  | 
8 | COc1cc2ncnc(Nc3ccccc3F)c2cc1OCCCCCCC(=O)NO | 15000 nM | 32 nM | 754 nM |  |  |  | 
9 | COc1cc2ncnc(Nc3ccccc3Br)c2cc1OCCCCCCC(=O)NO | 2600 nM | 8.8 nM | > 10000 nM |  |  |  | 
10 | COc1cc2ncnc(Nc3ccccc3F)c2cc1OCCCCCC(=O)NO | 84000 nM | 145 nM | 918 nM |  |  |  | 
11 | COc1cc2ncnc(Nc3ccc(Br)cc3)c2cc1OCCCCCC(=O)NO | 3500 nM | 12 nM | 153 nM |  |  |  | 
12 | COc1cc2ncnc(Nc3ccc(Cl)cc3)c2cc1OCCCCC(=O)NO | 61000 nM | 132 nM | 220 nM |  |  |  | 
13 | COc1cc2ncnc(Nc3ccccc3Cl)c2cc1OCCCCCC(=O)NO | 15000 nM | 29 nM | 685 nM |  |  |  | 
14 | COc1cc2ncnc(Nc3ccc(F)cc3)c2cc1OCCCCC(=O)NO | 74000 nM | 139 nM | 455 nM |  |  |  | 
15 | COc1cc2ncnc(Nc3ccccc3Br)c2cc1OCCCCCC(=O)NO | 17000 nM | 31 nM | > 10000 nM |  |  |  | 
16 | COc1cc2ncnc(Nc3ccccc3F)c2cc1OCCCC(=O)NO | > 100000 nM | 673 nM | 865 nM |  |  |  | 
17 | COc1cc2ncnc(Nc3ccc(Br)cc3)c2cc1OCCCC(=O)NO | 52000 nM | 545 nM | 98 nM |  |  |  | 
18 | COc1cc2ncnc(Nc3ccccc3Cl)c2cc1OCCCC(=O)NO | > 100000 nM | 1255 nM | 857 nM |  |  |  | 
19 | COc1cc2ncnc(Nc3ccccc3F)c2cc1OCCCCC(=O)NO | > 100000 nM | 554 nM | 840 nM |  |  |  | 
20 | COc1cc2ncnc(Nc3ccccc3Cl)c2cc1OCCCCC(=O)NO | 78000 nM | 128 nM | 832 nM |  |  |  | 
21 | COc1cc2ncnc(Nc3ccccc3Br)c2cc1OCCCCC(=O)NO | 33000 nM | 74 nM | > 10000 nM |  |  |  | 
22 | COc1cc2ncnc(Nc3ccc(Br)cc3)c2cc1OCCCCC(=O)NO | 36000 nM | 68 nM | 59 nM |  |  |  | 
23 | O=C(CCCCCCC(=O)Nc1ccccc1)NO [VORINOSTAT] |  |  | > 10000 nM |  |  |  | 
24 | COc1cc2ncnc(Nc3ccccc3Br)c2cc1OCCCC(=O)NO |  | 840 nM |  |  |  |  | 
25 | COc1cc2ncnc(Nc3ccc(Cl)cc3)c2cc1OCCCC(=O)NO | 85000 nM | 698 nM | 182 nM |  |  |  | 
